A selection: hits, their analogues and other compounds. The true share with any hit is near 2.3%.
PLC-gamma1 inh: PLC-gamma1 (human) inhibition, primary screen | P19174 | purified PLC-gamma1, fluorogenic substrate, fluorescence | AID 720700 | inhibition, % at 12.2 µM | 370,000 compounds, 0.84% hits
PLC-beta3 inh: blocks human PLC-beta3 enzyme activity; Q01970; Purified PLC-beta3, fluorogenic substrate, fluorescence; inhibition, % at 12.2 µM; 370,000 compounds, 0.18% hits; in the data active = inhibition above about 11%;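 also: 0% = median of compound wells on plate and 100% = full blocker control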
ADAM10 inh: ADAM10 inhibition, QFRET primary screen | recombinant ADAM10, EDANS/DABCYL FRET peptide cleavage, 3 h | O14672 | inhibition, % at 7 µM | 370,000 compounds, 0.62% hits;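 active = inhibition above a per-campaign cutoff equal to the mean of compounds falling between control-based bounds plus 3 SD, cut at about 20% in these data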;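 also: 0% = DMSO wells while the 100% control is not disclosed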
ADAM17 inh: ADAM17 inhibition, QFRET primary screen. P78536. 370,000 compounds, 0.83% hits. inhibition, % at 6.95 µM. recombinant ADAM17, EDANS/DABCYL FRET peptide cleavage;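 active = inhibition above the mean of compounds lying between control limits plus 3 SD, set per campaign, cut at about 8.5% in these data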;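 also: 0% = DMSO-only wells as the low control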
DDE Tn7 FP inh: DD(E)-Tn7 binding inhibition, primary FP screen; P02675; FP displacement of FITC-Tn7 peptide from fibrin DD(E); 0% = median of compound wells per plate; inhibition, % at 8.3 µM; 370,000 compounds, 0.13% hits; AID 720508;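 active = inhibition above the mean of compounds falling within the control limits plus 3 SD of them, cut at about 14% in these data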;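 also: 0% = plate median of compound wells and 100% = 10 µM Aha-Tn7 peptide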
Target sequence (P02675 whole entry, looked up): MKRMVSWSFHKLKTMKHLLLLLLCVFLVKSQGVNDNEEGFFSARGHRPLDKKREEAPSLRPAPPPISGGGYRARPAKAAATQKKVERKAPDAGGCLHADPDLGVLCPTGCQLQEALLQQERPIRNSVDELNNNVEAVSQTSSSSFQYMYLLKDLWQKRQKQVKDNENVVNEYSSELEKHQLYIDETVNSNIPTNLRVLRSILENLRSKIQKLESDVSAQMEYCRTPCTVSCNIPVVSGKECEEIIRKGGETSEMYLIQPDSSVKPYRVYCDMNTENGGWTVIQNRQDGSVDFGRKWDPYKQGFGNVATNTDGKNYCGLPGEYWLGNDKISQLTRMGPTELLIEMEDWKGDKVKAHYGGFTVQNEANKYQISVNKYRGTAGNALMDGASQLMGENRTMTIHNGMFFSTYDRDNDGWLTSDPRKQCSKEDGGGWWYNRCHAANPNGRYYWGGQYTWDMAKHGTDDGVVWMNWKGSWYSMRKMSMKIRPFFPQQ
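Test system: human clot-derived fibrin DD(E) complex / Quantity: 2 µM final DD(E) protein / Incubation: 10 min plus 3 h, room temperature / Measured by: fluorescence polarization / Benchmarks: high control of 10 µM Aha-Tn7 peptide / Replicates: singlicate testing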
Tn6 DDE FP: disrupts Tn6 cyclic peptide binding to fibrin D-Dimer-E complex | P02675 | Fibrin DD(E) TRITC-Tn6 fluorescence polarization displacement | inhibition, % at 8.3 µM | 370,000 compounds, 0.21% hits | AID 720509;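 active = inhibition above a per-campaign cutoff: mean of compounds within control limits plus 3 SD, cut at about 15% in these data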;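 also: 0% = median of all compound wells on the plate and 100% = blocking peptide control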
PLCgamma1 ctr: counter-screen for PLC-beta3 inhibitors: inhibitors of human PLC-gamma1; shares compounds with PLC-gamma1 inh; purified PLC-gamma1, fluorogenic substrate, fluorescence; inhibition, % at 12.3 µM; 3,300 compounds, 3.1% hits; AID 743258
PLCb3 confirm: human PLC-beta3 inhibition, confirmation; shares compounds with PLC-gamma1 inh; 3,300 compounds, 1% hits; purified PLC-beta3, fluorogenic substrate fluorescence; inhibition, % at 12.3 µM; AID 743261; in the data active = inhibition above about 11%
Starred values were filed as active, the others as inactive; . = not tested or not shown. Rule as the data show it, unless noted: active = inhibition above about 9.5%; inactive = the rest.

SMILES	PLC-gamma1 inh	PLC-beta3 inh	ADAM10 inh	ADAM17 inh	DDE Tn7 FP inh	Tn6 DDE FP	PLCgamma1 ctr	PLCb3 confirm
Cc1nn(S(=O)(=O)c2ccccc2)c(C)c1Sc1ccc([N+](=O)[O-])cc1	0.7	1.6	6.5	-0.3	-8.1	1.9	.	.
OCc1nc2ccccc2n1Cc1ccc(Cl)cc1	10.2*	1.4	8.6	6.0	2.8	-1.2	-10.2	-4.7
O=C(NC1CCCCN(Cc2cccc(C(F)(F)F)c2)C1=O)c1ccc(F)c(F)c1 (centres undefined)	1.0	0.5	3.5	-0.4	-3.8	-1.1	.	.
O=C(CSc1nc2ccccc2[nH]1)NN=Cc1c(F)cccc1Cl	-1.3	-1.6	3.4	0.3	-3.3	10.3	.	.
Cc1c(NC(=O)C2CCCN(S(=O)(=O)c3ccc(Br)s3)C2)c(=O)n(-c2ccccc2)n1C (centres undefined)	-0.6	-0.3	0.7	1.3	-8.7	8.4	.	.
Cc1nc2ccc(S(=O)(=O)NCC(=O)NCc3ccc(F)cc3)cc2s1	0.0	-5.3	-10.0	-1.1	11.0	-0.9	.	.
Nc1ccc(N2CCCCC2)c2nonc12	33.8*	-8.8	-3.2	6.3	3.5	6.8	-7.6	-9.5
CC(=O)Nc1nnc(SCC(=O)NCCOc2ccccc2)s1	9.9*	2.3	4.4	1.3	-11.1	6.5	-5.4	0.0
COC(=O)[C@H](C)NC(=O)Nc1ccc(S(N)(=O)=O)cc1	2.3	1.6	-1.7	-3.1	-2.1	5.2	.	.
C=C(C)Cn1c(SCC(=O)N/N=C(\C)c2ccc([N+](=O)[O-])cc2)nnc1-c1ccc(Br)cc1	10.0*	10.9*	4.2	2.5	-5.8	-3.2	1.7	2.7
O=C(NCc1ccccn1)c1ccc(Cl)c(S(=O)(=O)N2CCCCCC2)c1	9.9*	-8.7	-7.2	6.2	4.6	-5.7	-9.7	-6.9
CCOC(=O)N/N=C/c1ccc(Oc2ccccc2)cc1	9.6*	9.1	-5.7	-4.4	-4.7	0.8	6.3	10.2
O=C(CCc1ccccc1)Nc1ccccc1[N+](=O)[O-]	5.3	2.0	6.2	1.8	-6.4	-2.1	.	.
CCC(CC)c1nnc(NC(=O)c2cc(C(=O)OC)cc([N+](=O)[O-])c2)s1	11.8*	-0.1	11.3	5.8	-2.9	3.1	-4.3	-1.9
COC(=O)c1sc(S(=O)(=O)N2CCCCC2)c(C(=O)OC)c1C	3.5	-0.1	1.7	-1.7	1.9	-5.6	.	.
CCOc1ccc(-c2csc3ncn(-c4ccc(OC)cc4)c(=O)c23)cc1	10.5*	-4.5	-3.6	-7.2	2.1	-5.2	-16.2	-12.3
C[C@@H]1CN([C@@H](C)CO)C(=O)c2cc(NS(C)(=O)=O)ccc2O[C@H]1CN(C)Cc1ccc(Oc2ccccc2)cc1	1.1	-1.6	4.0	0.6	-3.5	-2.6	.	.
Cc1cnc(NC(=O)c2ccncc2)s1	11.4*	-5.5	-1.5	-8.0	3.2	-5.2	-5.0	-1.6
O=C(CC(CC(=O)c1ccccc1)c1ccccc1)c1ccccc1	-0.6	-2.0	1.6	1.6	-3.9	0.3	.	.
CCOC(=O)CNC(=O)Cc1ccc(Cl)cc1	10.2*	-3.3	10.0	0.6	0.1	-2.5	-4.0	-0.3
Cc1cccc(OCC(=O)OCC(=O)N2CCCc3ccccc32)c1C	11.1*	-4.2	3.8	6.3	4.4	-0.6	0.3	3.1
O=C(NCc1cccs1)c1cc(-c2ccccc2)on1	2.2	2.8	0.8	-1.7	-3.3	2.7	.	.
O=[N+]([O-])c1cc([N+](=O)[O-])c(Oc2cccc3ccccc23)cc1NN1CCCCC1	6.4	2.1	-13.5	-1.7	1.8	1.2	.	.
CC(=O)Oc1ccc(/C=N/NS(=O)(=O)c2ccccc2)cc1	9.2	11.2*	-6.1	2.7	-7.7	8.1	-1.5	-0.2
CCCS(=O)(=O)NC(=O)C1(C)CCN(C(=O)c2cc(C)on2)C1 (centres undefined)	9.5*	5.9	5.4	7.3	-3.9	6.5	0.4	0.4
SMILES	PLC-gamma1 inh	PLC-beta3 inh	ADAM10 inh	ADAM17 inh	DDE Tn7 FP inh	Tn6 DDE FP	PLCgamma1 ctr	PLCb3 confirm
CCCCCCN1CCS(=O)(=O)N(Cc2ccccc2)C(C(=O)OC)C1 (centres undefined)	-1.2	1.4	3.8	0.6	-7.3	-5.2	.	.
Cc1cnn(-c2ccccc2)c1NC(=O)COCc1ccccc1	3.9	5.6	4.4	1.4	4.3	-4.3	.	.
CCC(C(=O)OCC(=O)Nc1cccc(C(C)=O)c1)c1ccccc1 (centres undefined)	-3.1	-3.6	-6.0	-4.1	-3.2	0.9	.	.
CCOC(=O)[C@]12CCCC3=C1N(CCC3)C(=O)[C@@H](CC(=O)N1CCCCC1)C2	2.6	2.5	-2.9	-2.3	2.6	5.2	.	.
COC(=O)c1cnc(Nc2nc(C(N)c3ccccc3Cl)cs2)nc1C(F)(F)F (centres undefined)	-0.6	6.9	7.2	0.6	-3.2	-1.6	.	.
NC(=NCCc1c[nH]c2ccccc12)NC(=O)c1ccc(Cl)cc1	10.0*	-0.7	19.1	3.0	-3.3	-16.8	-4.9	-3.8
COc1ccc2c(c1)CCCN2C(=O)C1CCCN(S(=O)(=O)c2ccc(C)c(C)c2)C1 (centres undefined)	1.1	1.4	-2.1	6.8	4.2	0.0	.	.
CCn1c(COc2ccccc2C)nnc1SCC(=O)N1CCCCC1	14.3*	1.3	-12.9	-2.2	-4.7	6.0	-3.1	-2.4
FC(F)(F)C1=Nc2cccc3cccc(c23)N1	13.5*	4.4	-4.0	-2.0	3.5	-28.8	11.9*	10.3
S=c1nc(C23CC4CC(CC(C4)C2)C3)[nH][nH]1	12.2*	7.3	10.5	5.7	-1.8	0.8	-2.5	1.2
C=CCn1c(SCC(=O)c2[nH]c(C)c(C(=O)OCC)c2C)nc2scc(-c3ccc(OC)c(OC)c3)c2c1=O	6.2	10.6*	4.0	4.0	-6.7	-0.5	-9.1	-1.5
CCOC(=O)CSc1nc2ccccc2c(=O)n1CC1CCCC1	8.3	1.3	8.4	8.4	-2.8	1.0	.	.

Screens as filed in PubChem.
